# Data: ChEMBL document CHEMBL1139985, “Discovery of (S)-2-((S)-2-(3,5-difluorophenyl)-2-hydroxyacetamido)-N-((S,Z)-3-methyl-4-oxo-4,5-dihydro-3H-benzo[d][1,2]diazepin-5-yl)propanamide (BMS-433796): a gamma-secretase inhibitor with Abeta lowering activity in a transgenic mouse model of Alzheimer's disease” (Bioorg Med Chem Lett, 2007)
# The source made the active and inactive calls. No cut-off for these calls is given here.
# Legend:
# Gamma-secretase = test: Inhibition of gamma secretase assessed as reduction of amyloid beta level in H4 cells; type: cell-based, Homo sapiens
# Procedure, shortened: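 H4 cells; Aβ40 lowering measured in a cell-based assay; IC50 values are means of two experiments, 16 data points each, intra-assay variance <10%.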
# [1] = Drug level in Tg2576 mouse plasma at 30 umol/kg, po after 3 hrs; type: ADME, organism-based; conditions: read-out: Drug uptake
# Procedure, shortened: (§1)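 Tg2576 mice, single oral dose of 30 µmol/kg; brain and plasma sampled 3 h after dosing for Aβ (% inhibition) and compound levels; n = 7-10; means ± SEM.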
# Mus musculus [2] = test: Inhibition of beta amyloid peptide in Tg2576 mouse plasma at 30 umol/kg, po after 3 hrs; type: functional; procedure, shortened: as §1
# [3] = Drug level in Tg2576 mouse brain at 30 umol/kg, po after 3 hrs; type: ADME, organism-based; conditions: read-out: Drug uptake; procedure, shortened: as §1
# Mus musculus [4] = test: Inhibition of beta amyloid peptide in Tg2576 mouse brain at 30 umol/kg, po after 3 hrs; type: functional; procedure, shortened: as §1
# Mus musculus [5] = test: Toxicity in Tg2576 mouse at 30 umol/kg, po bid after 10 days; type: organism-based; conditions: in vivo, 240 h
# Procedure, shortened: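 Tg2576 mice dosed orally at 30 µmol/kg twice daily; clinical signs, body weight and mortality monitored; intestinal histopathology assessed.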
# Mus musculus [6] = test: Inhibition of beta amyloid peptide in po dosed Tg2576 mouse brain after 3 hrs; type: functional, organism-based
# Procedure, shortened: (§2)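 Tg2576 mice dosed orally; brain and plasma Aβ measured 3 h after dosing; ED50 derived from dose-dependent Aβ reduction.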
# Mus musculus [7] = test: Inhibition of beta amyloid peptide in Tg2576 mouse brain at 30 umol/kg, po bid after 14 days; type: functional; design: scale not given: the % may be the effect or the level left
# Procedure, shortened: (§3)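 Tg2576 mice dosed orally at 4 or 30 µmol/kg, once daily for 1 or 14 days or twice daily (30 µmol/kg); brain Aβ inhibition measured.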
# Mus musculus [8] = species on record: Mus musculus; test: Increase in beta amyloid peptide in Tg2576 mouse plasma after 24 hrs; type: functional
# Homo sapiens = species on record: Homo sapiens; test: Ratio of IC50 for Notch processing to IC50 for amyloid beta processing
# [9] = Inhibition of human Cytochrome P450; type: ADME
# Procedure, shortened: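 Inhibition of human CYPs measured in vitro as IC50.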
# Mus musculus [10] = species on record: Mus musculus; test: Reduction of beta amyloid peptide in Tg2576 mouse brain after 12 hrs; type: functional, organism-based
# [11] = Terminal half life in Sprague-Dawley rat at 2.3 umol/kg, iv; type: ADME, organism-based; conditions: in vivo
# Mus musculus [12] = species on record: Mus musculus; test: Reduction of beta amyloid peptide in Tg2576 mouse plasma after 12 hrs; type: functional, organism-based
# Mus musculus [13] = test: Inhibition of beta amyloid peptide in Tg2576 mouse brain at 30 umol/kg, po, qd after 14 days; type: functional; design: scale not given: the % may be the effect or the level left; procedure, shortened: as §3
# [14] = Clearance in Sprague-Dawley rat at 2.3 umol/kg, iv; type: ADME, organism-based; conditions: in vivo
# [15] = Oral bioavailability in Sprague-Dawley rat at 35 umol/kg; type: ADME, organism-based; conditions: in vivo
# Procedure, shortened: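 Rats dosed orally with a PEG-400 suspension at 35 µmol/kg; bioavailability from plasma exposure.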
# Mus musculus [16] = test: Inhibition of beta amyloid peptide in Tg2576 mouse brain at 4 umol/kg, po qd after 14 days; type: functional; design: scale not given: the % may be the effect or the level left; procedure, shortened: as §3
# Mus musculus [17] = test: Inhibition of beta amyloid peptide in Tg2576 mouse brain at 4 umol/kg, po qd after 1 day; type: functional; design: scale not given: the % may be the effect or the level left; procedure, shortened: as §3
# Mus musculus [18] = test: Inhibition of beta amyloid peptide in Tg2576 mouse brain at 30 umol/kg, po qd after 1 day; type: functional; design: scale not given: the % may be the effect or the level left; procedure, shortened: as §3
# Mus musculus [19] = test: Inhibition of beta amyloid peptide in po dosed Tg2576 mouse plasma after 3 hrs; type: functional; procedure, shortened: as §2
compound,measurement,setting,value
CC1=NN(C)C(=O)C(NC(=O)[C@H](C)NC(=O)Cc2ccoc2)c2ccccc21 (some centres undefined),IC50,Gamma-secretase,2 nM
C[C@H](NC(=O)Cc1ccco1)C(=O)NC1C(=O)N(C)N=Cc2ccccc21 (some centres undefined),IC50,Gamma-secretase,24 nM
CC(C)C[C@H](NC(=O)Cc1cccc(F)c1)C(=O)NC1C(=O)N(C)N=Cc2ccccc21 (some centres undefined),IC50,Gamma-secretase,2 nM
C[C@H](NC(=O)Cc1cc(F)cc(F)c1)C(=O)NC1C(=O)N(C)N=Cc2ccccc21 (some centres undefined),concentration at 3 h,[1],0.199 µM
same,inhibition in vivo at 30 µmol/kg,Mus musculus [2],75%
same,concentration at 3 h,[3],0.012 µM
same,inhibition in vivo at 30 µmol/kg,Mus musculus [4],54%
same,IC50,Gamma-secretase,6 nM
CC(C)N1N=Cc2ccccc2C(NC(=O)[C@H](C)NC(=O)Cc2cc(F)cc(F)c2)C1=O (some centres undefined),IC50,Gamma-secretase,4 nM
CC(C)C[C@H](NC(=O)Cc1ccsc1)C(=O)NC1C(=O)N(C)N=Cc2ccccc21 (some centres undefined),IC50,Gamma-secretase,0.7 nM
C[C@H](NC(=O)[C@@H](O)c1cc(F)cc(F)c1)C(=O)NC1C(=O)N(C)N=Cc2ccccc21 (some centres undefined),IC50,Gamma-secretase,0.2 nM
C[C@H](NC(=O)Cc1cccc(F)c1)C(=O)NC1C(=O)N(C)N=Cc2ccccc21 (some centres undefined),IC50,Gamma-secretase,8 nM
CC(C)C[C@H](NC(=O)CC1CCCCC1)C(=O)NC1C(=O)N(C)N=Cc2ccccc21 (some centres undefined),IC50,Gamma-secretase,14 nM
C[C@H](NC(=O)CC1CCCCC1)C(=O)NC1C(=O)N(C)N=Cc2ccccc21 (some centres undefined),IC50,Gamma-secretase,43 nM
CC(C)C[C@H](NC(=O)[C@H](O)c1ccccc1)C(=O)NC1C(=O)N(C)N=Cc2ccccc21 (some centres undefined),IC50,Gamma-secretase,56 nM
C[C@H](NC(=O)[C@H](O)c1cc(F)cc(F)c1)C(=O)N[C@H]1C(=O)N(C)N=Cc2ccccc21,IC50,Gamma-secretase,750 nM
C[C@H](NC(=O)Cc1cccs1)C(=O)NC1C(=O)N(C)N=Cc2ccccc21 (some centres undefined),IC50,Gamma-secretase,3 nM
CC(C)C[C@H](NC(=O)Cc1ccccc1F)C(=O)NC1C(=O)N(C)N=Cc2ccccc21 (some centres undefined),IC50,Gamma-secretase,22 nM
C[C@H](NC(=O)Cc1cccc(Cl)c1)C(=O)NC1C(=O)N(C)N=Cc2ccccc21 (some centres undefined),IC50,Gamma-secretase,10 nM
C[C@H](NC(=O)Cc1ccc(F)cc1)C(=O)NC1C(=O)N(C)N=Cc2ccccc21 (some centres undefined),IC50,Gamma-secretase,59 nM
C[C@H](NC(=O)[C@@H](O)c1cc(F)cc(F)c1)C(=O)N[C@@H]1C(=O)N(C)N=Cc2ccccc21,Activity,Mus musculus [5],Toxic
same,concentration at 3 h,[1],1.96 µM
same,Activity,Mus musculus [6],Active
same,Activity,Mus musculus [7],98%
same,inhibition in vivo at 30 µmol/kg,Mus musculus [2],88%
same,Activity,Mus musculus [8],60%
same,Ratio IC50,Homo sapiens,0.5
same,IC50,[9],> 100000 nM
same,Activity,Mus musculus [10],Active
same,half-life,[11],4.6 h
same,Activity,Mus musculus [12],Active
same,concentration at 3 h,[3],0.133 µM
same,Activity,Mus musculus [13],89%
same,clearance,[14],0.312 L/h/kg
same,bioavailability,[15],31%
same,Activity,Mus musculus [16],38%
same,Activity,Mus musculus [17],25%
same,Activity,Mus musculus [18],83%
same,inhibition in vivo at 30 µmol/kg,Mus musculus [4],90%
same,IC50,Gamma-secretase,0.3 nM
C[C@H](NC(=O)Cc1cc(F)cc(F)c1)C(=O)NC1C(=O)N(C)NCc2ccccc21 (some centres undefined),concentration at 3 h,[1],0.205 µM
same,inhibition in vivo at 30 µmol/kg,Mus musculus [2],80%
same,ED50,Mus musculus [19],5 µmol/kg
same,concentration at 3 h,[3],0.006 µM
same,inhibition in vivo at 30 µmol/kg,Mus musculus [4],51%
same,IC50,Gamma-secretase,9 nM
CC1=NN(C)C(=O)C(NC(=O)[C@H](C)NC(=O)Cc2cc(F)cc(F)c2)c2ccccc21 (some centres undefined),IC50,Gamma-secretase,1.3 nM
C[C@H](NC(=O)Cc1ccsc1)C(=O)NC1C(=O)N(C)N=Cc2ccccc21 (some centres undefined),IC50,Gamma-secretase,1 nM
C[C@H](NC(=O)Cc1cccnc1)C(=O)NC1C(=O)N(C)N=Cc2ccccc21 (some centres undefined),IC50,Gamma-secretase,162 nM
CC(C)C[C@H](NC(=O)[C@@H](O)c1ccccc1)C(=O)NC1C(=O)N(C)N=Cc2ccccc21 (some centres undefined),IC50,Gamma-secretase,0.4 nM
C[C@H](NC(=O)Cc1ccc2ccccc2c1)C(=O)NC1C(=O)N(C)N=Cc2ccccc21 (some centres undefined),IC50,Gamma-secretase,269 nM
CC(C)C[C@H](NC(=O)Cc1cc(F)cc(F)c1)C(=O)NC1C(=O)N(C)N=Cc2ccccc21 (some centres undefined),IC50,Gamma-secretase,0.5 nM
C[C@H](NC(=O)[C@H](O)c1cc(F)cc(F)c1)C(=O)N[C@@H]1C(=O)N(C)N=Cc2ccccc21,concentration at 3 h,[1],2.75 µM
same,Activity,Mus musculus [6],Active
same,inhibition in vivo at 30 µmol/kg,Mus musculus [2],86%
same,concentration at 3 h,[3],0.202 µM
same,inhibition in vivo at 30 µmol/kg,Mus musculus [4],91%
same,IC50,Gamma-secretase,10 nM
CC(C)C[C@H](NC(=O)Cc1ccc(F)cc1)C(=O)NC1C(=O)N(C)N=Cc2ccccc21 (some centres undefined),IC50,Gamma-secretase,14 nM
CC(C)C[C@H](NC(=O)Cc1cccs1)C(=O)NC1C(=O)N(C)N=Cc2ccccc21 (some centres undefined),IC50,Gamma-secretase,1.9 nM
C[C@H](NC(=O)C(=O)c1cc(F)cc(F)c1)C(=O)NC1C(=O)N(C)N=Cc2ccccc21 (some centres undefined),concentration at 3 h,[1],2.09 µM
same,inhibition in vivo at 30 µmol/kg,Mus musculus [2],98%
same,concentration at 3 h,[3],0.28 µM
same,inhibition in vivo at 30 µmol/kg,Mus musculus [4],92%
same,IC50,Gamma-secretase,1 nM
C[C@H](NC(=O)[C@@H](O)c1cc(F)cc(F)c1)C(=O)N[C@H]1C(=O)N(C)N=Cc2ccccc21,concentration at 3 h,[1],0.546 µM
same,concentration at 3 h,[3],0.072 µM
same,inhibition in vivo at 30 µmol/kg,Mus musculus [4],29%
same,IC50,Gamma-secretase,30 nM
